Assay results taken from ChEMBL document CHEMBL1129383, “Potent immunosuppressants, 2-alkyl-2-aminopropane-1,3-diols” (J Med Chem, 1996).
Blank lines part the entries; values can stand above or below the compound they belong to.

How the values were obtained:
Rattus norvegicus [1] = assay: Mean survival time of rats after skin allograft (intraperitoneal administration) at 10 mg/kg; format: functional
Procedure, shortened: (§1)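 LEW rat (male, 4 wk) dorsal skin grafted onto lateral thorax of F344 rats (male, 4 wk). Compounds in 20% (hydroxypropyl)-β-cyclodextrin given ip daily for 10 days from transplant day. Grafts inspected daily until rejection (>90% necrosis of graft epithelium); mean survival time in days ± SD, n = 4–5, Mann-Whitney U test. "Toxic" means animals died.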

Rattus norvegicus [2] = assay: Mean survival time of rats after skin allograft (intraperitoneal administration) at 30 mg/kg; toxic - animals died; format: ADME, organism-based; set-up: dose 30 mg/kg, route intraperitoneal; conditions: in vivo, ip; procedure, shortened: as §1
Rattus norvegicus [3] = assay: Mean survival time of rats after skin allograft (intraperitoneal administration) at 3 mg/kg; format: functional; procedure, shortened: as §1
Rattus norvegicus [4] = assay: Mean survival time of rats after skin allograft (intraperitoneal administration) at 20 mg/kg; format: functional; procedure, shortened: as §1
[5] = Immunosuppressive activity on mouse allogenic MLR in vitro; format: functional
Procedure, shortened: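 Responders were BALB/c spleen cells (5 × 10⁵, H-2^d). Stimulators were an equal number of C57BL/6 spleen cells (H-2^b) treated with mitomycin C for 30 min at 37 °C. Co-culture in RPMI 1640 with 5 × 10⁻⁵ M 2-mercaptoethanol, 10% FCS and varied compound, 4 days at 37 °C, 5% CO₂. Proliferation read by MTT. IC50 is the mean of triplicates.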

Rattus norvegicus [6] = assay: Mean survival time of rats after skin allograft (intraperitoneal administration) at 1 mg/kg; format: functional; procedure, shortened: as §1
Rattus norvegicus [7] = assay: Mean survival time of rats after skin allograft (intraperitoneal administration) at 20 mg/kg; toxic - animals died; format: ADME, organism-based; set-up: dose 20 mg/kg, route intraperitoneal; conditions: in vivo, ip; procedure, shortened: as §1
Rattus norvegicus [8] = assay: Mean survival time of rats after skin allograft (intraperitoneal administration) at 0.1 mg/kg; format: functional; procedure, shortened: as §1
Rattus norvegicus [9] = assay: Mean survival time of rats after skin allograft (intraperitoneal administration) at 0.3 mg/kg; format: functional; procedure, shortened: as §1
Rattus norvegicus [10] = assay: Mean survival time of rats after skin allograft (intraperitoneal administration) at 1 mg/kg; toxic - animals died; format: ADME, organism-based; set-up: dose 1 mg/kg, route intraperitoneal; conditions: in vivo, ip; procedure, shortened: as §1
Rattus norvegicus [11] = assay: Mean survival time of rats after skin allograft (intraperitoneal administration) at 10 mg/kg; toxic - animals died; format: ADME, organism-based; set-up: dose 10 mg/kg, route intraperitoneal; conditions: in vivo, ip; procedure, shortened: as §1
Rattus norvegicus [12] = assay: Mean survival time of rats after skin allograft (oral administration) at 0.1 mg/kg; format: functional
Procedure, shortened: as §1, with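 “5% (hydroxypropyl)methylcellulose” for “20% (hydroxypropyl)-β-cyclodextrin”, “orally,” for “ip”, “SD.” for “SD, n = 4–5, Mann-Whitney U test.”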

Rattus norvegicus [13] = assay: Mean survival time of rats after skin allograft (oral administration) at 0.3 mg/kg; format: functional
Procedure, shortened: as §1, with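 “5% (hydroxypropyl)methylcellulose” for “20% (hydroxypropyl)-β-cyclodextrin”, “orally,” for “ip”, “SD.” for “SD, n = 4–5, Mann-Whitney U test.”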

Rattus norvegicus [14] = assay: Mean survival time of rats after skin allograft (oral administration) at 30 mg/kg; toxic - animals died; format: ADME, organism-based; set-up: dose 30 mg/kg, route oral; conditions: in vivo
Procedure, shortened: as §1, with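 “5% (hydroxypropyl)methylcellulose” for “20% (hydroxypropyl)-β-cyclodextrin”, “orally,” for “ip”, “SD.” for “SD, n = 4–5, Mann-Whitney U test.”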

Rattus norvegicus [15] = assay: Mean survival time of rats after skin allograft (oral administration) at 1 mg/kg; format: functional
Procedure, shortened: as §1, with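 “5% (hydroxypropyl)methylcellulose” for “20% (hydroxypropyl)-β-cyclodextrin”, “orally,” for “ip”, “SD.” for “SD, n = 4–5, Mann-Whitney U test.”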

Rattus norvegicus [16] = assay: Mean survival time of rats after skin allograft (oral administration) at 3 mg/kg; format: functional
Procedure, shortened: as §1, with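 “5% (hydroxypropyl)methylcellulose” for “20% (hydroxypropyl)-β-cyclodextrin”, “orally,” for “ip”, “SD.” for “SD, n = 4–5, Mann-Whitney U test.”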

Rattus norvegicus [17] = assay: Mean survival time of rats after skin allograft (oral administration) at 10 mg/kg; format: functional
Procedure, shortened: as §1, with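 “5% (hydroxypropyl)methylcellulose” for “20% (hydroxypropyl)-β-cyclodextrin”, “orally,” for “ip”, “SD.” for “SD, n = 4–5, Mann-Whitney U test.”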

Rattus norvegicus [18] = assay: Mean survival time of rats after skin allograft (oral administration) at 100 mg/kg; toxic - animals died; format: ADME, organism-based; set-up: dose 100 mg/kg, route oral; conditions: in vivo
Procedure, shortened: as §1, with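 “5% (hydroxypropyl)methylcellulose” for “20% (hydroxypropyl)-β-cyclodextrin”, “orally,” for “ip”, “SD.” for “SD, n = 4–5, Mann-Whitney U test.”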

Mus musculus = organism: Mus musculus; assay: Effect of compound on IL-2 production from alloantigen-stimulated mouse spleen cells; format: functional, cell-based
Procedure, shortened: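 BALB/c spleen cells at 5×10^6 cells/mL co-cultured with an equal number of mitomycin C-pretreated C57BL/6 spleen cells, with or without test compound, in RPMI 1640 with 5×10^-5 M 2-mercaptoethanol and 10% FCS; 48 h at 37 °C. Supernatant IL-2 activity measured by IL-2-dependent CTLL-2 proliferation, given in units/mL.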

Rattus norvegicus [19] = assay: Mean survival time of rats after skin allograft (oral administration) at 30 mg/kg; format: functional
Procedure, shortened: as §1, with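 “5% (hydroxypropyl)methylcellulose” for “20% (hydroxypropyl)-β-cyclodextrin”, “orally,” for “ip”, “SD.” for “SD, n = 4–5, Mann-Whitney U test.”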

Rattus norvegicus [20] = assay: Mean survival time of rats after skin allograft (intraperitoneal administration) at 100 mg/kg; toxic - animals died; format: ADME, organism-based; set-up: dose 100 mg/kg, route intraperitoneal; conditions: in vivo, ip; procedure, shortened: as §1
Rattus norvegicus [21] = assay: Mean survival time of rats after skin allograft (intraperitoneal administration) at 30 mg/kg; format: functional; procedure, shortened: as §1

SMILES: CCCCCCCCCCCCCCCC[C@@H](O)[C@H](O)C(N)(CO)CO
MST (Rattus norvegicus [1]): 11.8 days
MST (Rattus norvegicus [2]): Toxic
MST (Rattus norvegicus [3]): 9.2 days
MST (Rattus norvegicus [4]): 15 days
IC50 [5]: 320 nM
MST (Rattus norvegicus [6]): 8.2 days

IC50 [5]: 12 nM
SMILES: CCCCCCCCCCCCCC(N)(CO)CO

SMILES: CCCCCCCCCCCCCCCCC(N)(CO)CO
MST (Rattus norvegicus [7]): Toxic
MST (Rattus norvegicus [3]): 41.8 days
MST (Rattus norvegicus [8]): 10.5 days
MST (Rattus norvegicus [9]): 14.3 days
IC50 [5]: 10 nM
MST (Rattus norvegicus [6]): 38.5 days

IC50 [5]: 270 nM
SMILES: CCCCCCCCCCCCC(N)(CO)CO

IC50 [5]: 3700 nM
SMILES: CCCCCCCCC(N)(CO)CO

IC50 [5]: 1600 nM
SMILES: CCCCCCCCCCCCCCCCCCCCCCC(N)(CO)CO

IC50 [5]: 440 nM
SMILES: CCCCCCCCCCC(N)(CO)CO

IC50 [5]: 3.6 nM
SMILES: CCCCCCCCCCCCC/C=C/C[C@H]1OC(=O)[C@](N)(CO)[C@@H]1O

SMILES: CCCCCCC(O)CCCCCC/C=C/C[C@@H](O)[C@H](O)[C@@](N)(CO)C(=O)O (stereo partly specified)
MST (Rattus norvegicus [10]): Toxic
MST (Rattus norvegicus [8]): 7.6 days
MST (Rattus norvegicus [9]): 9.6 days
IC50 [5]: 6.3 nM

SMILES: CCCCCCCCCCCCCCCCCCC(N)(CO)CO
MST (Rattus norvegicus [3]): 17.6 days
MST (Rattus norvegicus [9]): 11.2 days
IC50 [5]: 12 nM
MST (Rattus norvegicus [11]): Toxic
MST (Rattus norvegicus [6]): 14.8 days

IC50 [5]: 190 nM
SMILES: CCCCCCCCCCCCCCCCCCCCC(N)(CO)CO

SMILES: CCCCCCCCCCCCCCCC(N)(CO)CO
MST (Rattus norvegicus [12]): 18.8 days
MST (Rattus norvegicus [13]): 28.5 days
MST (Rattus norvegicus [14]): Toxic
MST (Rattus norvegicus [15]): 35.5 days
IC50 [5]: 2.9 nM
MST (Rattus norvegicus [11]): Toxic
MST (Rattus norvegicus [16]): 47 days
MST (Rattus norvegicus [17]): 8.3 days

SMILES: CCCCCCCCCCCCC/C=C/C[C@@H](O)[C@H](O)C(N)(CO)CO
MST (Rattus norvegicus [1]): 14 days
MST (Rattus norvegicus [2]): Toxic
MST (Rattus norvegicus [3]): 9.8 days
MST (Rattus norvegicus [4]): 16.6 days
IC50 [5]: 56 nM
MST (Rattus norvegicus [6]): 8.2 days

SMILES: CCCCCCC(O)CCCCCC/C=C/C[C@@H](O)[C@H](O)C(N)(CO)CO (stereo partly specified)
MST (Rattus norvegicus [1]): 11.8 days
MST (Rattus norvegicus [2]): Toxic
MST (Rattus norvegicus [3]): 9.2 days
MST (Rattus norvegicus [4]): 13.4 days
IC50 [5]: 4.7 nM
MST (Rattus norvegicus [6]): 8.2 days

IC50 [5]: 10 nM
SMILES: CCCCCCCCCCCCC/C=C/C[C@H]1OC(=O)[C@](N)(CO)[C@H]1O

SMILES: CCCCCCCCCCCCCCC(N)(CO)CO
MST (Rattus norvegicus [18]): Toxic
MST (Rattus norvegicus [12]): 10.3 days
MST (Rattus norvegicus [3]): 44.4 days
MST (Rattus norvegicus [13]): 13.6 days
IC50 (Mus musculus): > 1000 nM
MST (Rattus norvegicus [19]): 52.2 days
MST (Rattus norvegicus [8]): 11.2 days
MST (Rattus norvegicus [15]): 24.4 days
MST (Rattus norvegicus [9]): 23.1 days
IC50 [5]: 5.9 nM
MST (Rattus norvegicus [11]): Toxic
MST (Rattus norvegicus [16]): 36.4 days
MST (Rattus norvegicus [6]): 39 days
MST (Rattus norvegicus [17]): 46.4 days

SMILES: CCCCCCCCCCCCC/C=C/C[C@@H](O)[C@H](O)[C@@](N)(CO)C(=O)O
MST (Rattus norvegicus [10]): Toxic
MST (Rattus norvegicus [8]): 9 days
MST (Rattus norvegicus [9]): 10.6 days
IC50 [5]: 1.2 nM

SMILES: CCCCCCC(O)CCCCCCCCC[C@@H](O)[C@H](O)C(N)(CO)CO (stereo partly specified)
MST (Rattus norvegicus [1]): 12.2 days
MST (Rattus norvegicus [3]): 11 days
MST (Rattus norvegicus [20]): Toxic
IC50 [5]: 1630 nM
MST (Rattus norvegicus [6]): 9.2 days
MST (Rattus norvegicus [21]): 12.5 days

SMILES: C/C=C/C[C@@H](C)[C@@H](O)[C@H]1C(=O)N[C@@H](CC)C(=O)N(C)CC(=O)N(C)[C@@H](CC(C)C)C(=O)N[C@@H](C(C)C)C(=O)N(C)[C@@H](CC(C)C)C(=O)N[C@@H](C)C(=O)N[C@H](C)C(=O)N(C)[C@@H](CC(C)C)C(=O)N(C)[C@@H](CC(C)C)C(=O)N(C)[C@@H](C(C)C)C(=O)N1C [CYCLOSPORINE]
MST (Rattus norvegicus [19]): 20.5 days
MST (Rattus norvegicus [15]): 8.5 days
MST (Rattus norvegicus [16]): 10.3 days
MST (Rattus norvegicus [6]): 7.6 days
MST (Rattus norvegicus [17]): 13.5 days
MST (Rattus norvegicus [21]): 19.4 days

SMILES: CCCCCCC(=O)CCCCCC/C=C/C[C@@H](O)[C@H](O)[C@@](N)(CO)C(=O)O [MYRIOCIN]
MST (Rattus norvegicus [10]): Toxic
IC50 [5]: 3 nM
